Measured values from ChEMBL document CHEMBL6177922, “Antibacterial activity of the structurally novel C-2 amine-substituted analogues based on quinoxaline” (RSC Med Chem, 2025).
Converted amounts (≈) assume the structure as drawn. The source made the active and inactive calls. The calls are words filed in the database; no cut-off is given here.

How the values were obtained:
Escherichia coli [1] = assay: Antibiofilm activity against Escherichia coli assessed as reduction in number of viable cells at 2 times MIC incubated for 24 hrs; format: functional, organism-based
Method in brief: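 E. coli was grown to mid-log phase and adjusted to 2 × 10^6 CFU mL−1. Biofilms were grown for 48 h, then the spent medium was removed and loose cells were washed off with PBS. Compound was added at MIC, 2× MIC or 4× MIC for 24 h, with a sterile-medium control. Biofilms were dispersed with trypsin–EDTA, 10-fold dilutions were plated, and colonies were counted after 24 h as log10 CFU mL−1.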

Pseudomonas aeruginosa = assay: Antibacterial activity against drug sensitive Pseudomonas aeruginosa PAO1 assessed as reduction in bacterial growth by broth microdilution method; format: functional
Method in brief: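 MICs were determined by standard twofold serial broth microdilution in lysogeny broth (LB) medium.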

Staphylococcus aureus [2] = assay: Antibacterial activity against methicillin-resistant Staphylococcus aureus assessed as effect on viable bacterial growth measured after 24 hrs; format: functional, organism-based
Escherichia coli [3] = assay: Antibacterial activity against Escherichia coli measured for 9 days; format: functional, organism-based; conditions: time 9.0 day
Method in brief: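 E. coli was serially subcultured in fresh medium, starting from the initial MIC. The MIC was redetermined every 24 h. A reference antibiotic was tested in parallel by twofold dilution. The regimen ran for 24 days in total.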

Cell membrane [4] = assay: Induction of cell membrane permeabilization in Escherichia coli assessed as increase in fluorescence intensity at 3 times MIC incubated for 8 hrs by PI staining based confocal laser scanning microscopic analysis; format: subcellular
Method in brief: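 Log-phase E. coli was washed and resuspended in PBS (10 mM, pH 7.2) at 2 × 10^6 CFU mL−1 (OD600 0.2–0.4). Cells were treated with 3× MIC for 8 h at 37 °C, with a PBS control, then stained with SYTO 9 and PI for 30 min in the dark and imaged by confocal microscopy. Run in duplicate.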

Cell membrane [5] = assay: Induction of cell membrane depolarization in methicillin-resistant Staphylococcus aureus assessed as increase in fluorescence intensity at 3 times of MIC measured up to 15 hrs by DiSC3-5 dye based fluorescence analysis; format: subcellular
Method in brief: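 Membrane potential assay. Mid-log MRSA (6 h growth) pelleted and resuspended in 100 mM KCl, 5 mM HEPES (pH 7.3) and 5 mM glucose (1:1:1). Mixed with DiSC3(5) at 8 μM final and preincubated 40 min at 37 °C. Compound added at 3× MIC, water control. Fluorescence read at ex 622 / em 670 nm.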

Cell membrane [6] = assay: Induction of cell membrane integrity in methicillin-resistant Staphylococcus aureus assessed as increase in K+ efflux at 3 times MIC by absorption spectrophotometric analysis; format: subcellular
Method in brief: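 K+ leakage: mid-log MRSA (6 h) resuspended in 10 mM HEPES (pH 7.3)/5 mM glucose at ~2 × 10^6 CFU mL-1. Incubated with compound at 3× MIC at 37 °C for various times, PBS control. Supernatant K+ measured by atomic absorption spectrophotometry. Duplicate.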

Staphylococcus aureus [7] = assay: Antibiofilm activity against Methicillin-resistant Staphylococcus aureus assessed as reduction in number of viable cells at 16 times MIC incubated for 24 hrs; format: functional, organism-based
Cell membrane [8] = assay: Induction of cell membrane permeabilization in methicillin-resistant Staphylococcus aureus assessed as increase in fluorescence intensity at 3 times MIC incubated for 8 hrs by PI staining based confocal laser scanning microscopic analysis; format: subcellular
Method in brief: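 Log-phase MRSA washed in PBS (10 mM, pH 7.2) and resuspended at 2 × 10^6 CFU mL-1 (OD600 0.2–0.4). Treated at 3× MIC for 8 h at 37 °C, PBS control. Stained with SYTO 9/propidium iodide 30 min in the dark, imaged by confocal laser scanning microscopy. Duplicate.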

Staphylococcus aureus [9] = assay: Antibacterial activity against methicillin-resistant Staphylococcus aureus assessed as increase in number of bacteria at 3 times MIC measured up to 5 hrs; format: functional, organism-based
Method in brief: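 Cells washed three times in sterile saline by centrifugation, moved to fresh TSB at 37 °C. Viable counts plated on TSB agar at 2–17 h. PCE = t − c, the time for a 1-log rise in treated versus control. Run twice.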

Staphylococcus aureus [10] = assay: Antibacterial activity against methicillin-resistant Staphylococcus aureus measured for 9 days; format: functional, organism-based; conditions: time 9.0 day
Method in brief: (§1)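 Resistance development: MRSA serially subcultured in fresh medium starting from the initial MIC. MIC reassessed every 24 h over 24 days, alongside a reference antibiotic given in twofold dilutions.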

Cell membrane [11] = assay: Induction of cell membrane depolarization in Escherichia coli assessed as increase in fluorescence intensity at 3 times of MIC measured up to 15 hrs by DiSC3-5 dye based fluorescence analysis; format: subcellular
Method in brief: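 Mid-log E. coli (6 h culture) was resuspended in 100 mM KCl, 5 mM HEPES pH 7.3 and 5 mM glucose (1:1:1). Cells were loaded with DiSC3(5) at 8 μM final for 80 min at 37 °C, then exposed to 3× MIC. Fluorescence was read at ex 622 nm / em 670 nm, with a water control.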

Staphylococcus aureus [12] = assay: Antibacterial activity against methicillin-resistant Staphylococcus aureus measured for 15 days; format: functional, organism-based; conditions: time 15.0 day; method in brief: as §1
Staphylococcus aureus [13] = assay: Drug resistance, ratio of MIC for Staphylococcus aureus after 15 days to MIC for Staphylococcus aureus after initial exposure; format: functional; conditions: time 15 day; method in brief: as §1

Q: What does the source list for `CC(C)(C)c1ccc(CCNc2nc3ccccc3nc2N)cc1`?
A: Activity (Escherichia coli [1]): Active; MIC (Pseudomonas aeruginosa): 64 µg/mL (≈ 200 µM); Activity (Staphylococcus aureus [2]): Active; Activity (Escherichia coli [3]): Active; Activity (Cell membrane [4]): inactive; Activity (Cell membrane [5]): Active; Activity (Cell membrane [6]): Active; Activity (Staphylococcus aureus [7]): Active; Activity (Cell membrane [8]): inactive; Activity (Staphylococcus aureus [9]): Active; Activity (Staphylococcus aureus [10]): Active; Activity (Cell membrane [11]): Active; Activity (Staphylococcus aureus [12]): Active; Ratio (Staphylococcus aureus [13]): 3
